# Results pooled from the literature.
# Each line is one published result; the experiments were not run side by side.
# rep papain-like protease: Replicase polyprotein 1ab, papain-like protease (rep, Severe acute respiratory syndrome coronavirus 2, UniProt P0DTD1)
# rep helicase: Replicase polyprotein 1ab, helicase (rep, Severe acute respiratory syndrome coronavirus 2, UniProt P0DTD1)
# MAOA: Amine oxidase [flavin-containing] A (MAOA, Homo sapiens, UniProt P21397)
# ADRA1A: Alpha-1A adrenergic receptor (ADRA1A, Homo sapiens, UniProt P35348)
Compound,target,observed,action,method,endpoint,value
CCCNC(=O)[C@H]1O[C@@H]1C(=O)N[C@H](C(=O)N1CCC[C@H]1C(=O)O)[C@@H](C)CC,rep papain-like protease,enzyme activity,inhibitor,FRET,IC50,170 µM
CSCCNc1nc(SCCC(F)(F)F)nc2c1ncn2[C@@H]1O[C@H](COP(=O)(O)OP(=O)(O)C(Cl)(Cl)P(=O)(O)O)[C@@H](O)[C@H]1O,rep helicase,enzyme activity,inhibitor,,IC50,> 100 µM
Cc1cc(Nc2ncc(Cl)c(Nc3ccccc3S(=O)(=O)C(C)C)n2)c(OC(C)C)cc1C1CCNCC1,rep papain-like protease,enzyme activity,inhibitor,FRET,IC50,19.5 µM
CCC(C(=O)Nc1cc(NC2CCOC2)ccc1C)n1cc(Cl)cc2nc(SCc3ccc(F)cc3)nc1-2 (stereo not shown),rep papain-like protease,enzyme activity,inhibitor,,IC50,0.169 µM
COc1ccc2cc1Oc1ccc(cc1)C[C@H]1c3c(cc4c(c3Oc3cc5c(cc3OC)CCN(C)[C@@H]5C2)OCO4)CCN1C,rep helicase,enzyme activity,inhibitor,,IC50,4.5 µM
C#CCN(C)CCCCCCOc1cccc(CN(C)c2c3c(nc4ccc(C)cc24)CCCC3)c1,MAOA,enzyme activity,inhibitor,fluorescence,IC50,4.87 µM
CNC(=O)c1ccc(-c2cnn3ccc(C(=O)N(C)c4ccc(Cl)c(C(=O)OC)c4)cc23)cc1,ADRA1A,cell-free assay,,,IC50,> 30 µM
CCC(C(=O)Nc1cc(NC2COC2)ccc1C)n1cc(F)cc2nc(SCc3ccc(F)cc3)nc1-2 (stereo not shown),rep papain-like protease,enzyme activity,inhibitor,,IC50,0.436 µM
Brc1ccc2c(c1)C(c1ccccn1)=NCc1c(-c3cnco3)ncn1-2,"Translocator protein (Tspo, Rattus norvegicus, UniProt P16257)",ligand displacement,,radioligand,Ki,0.331 µM
C#CCN(C)CCCCCCCCOc1cccc(CN(C)c2c3c(nc4ccc(F)cc24)CCCC3)c1,MAOA,enzyme activity,inhibitor,fluorescence,IC50,61.3 µM
CCCC(C(=O)Nc1cc(NC2CNC2)ccc1C)n1cccc2nc(SCc3ccc(F)cc3)nc1-2 (stereo not shown),rep papain-like protease,enzyme activity,inhibitor,,IC50,1.48 µM
C#CCN(C)CCOc1cccc(CN(C)c2c3c(nc4ccccc24)CCCC3)c1,MAOA,enzyme activity,inhibitor,fluorescence,IC50,10.3 µM
COC(=O)c1cc(N(C)C(=O)c2ccn3ncc(-c4ccc(C(=O)O)cc4)c3c2)ccc1Cl,ADRA1A,cell-free assay,,,IC50,> 30 µM
